Calls of active or inactive are those of the source. No cut-off for these calls is given here.
Key:
[1] = system: Huh-7; assay: Cytotoxicity against human HuH7 cells assessed as reduction in cell viability at 10 uM after 48 hrs by Alamar blue assay; assay type: cell-based; conditions: huh-7, 48 h
Procedure, shortened: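 Huh-7 cells seeded and infected with P. berghei sporozoites as in the liver-stage assay, with compound added about 1 h before infection and DMSO vehicle in controls. Host cell viability read by AlamarBlue fluorescence 48 h post-infection.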

[2] = Cytotoxicity against human Caco2 cells assessed as reduction in cell viability after 72 hrs by neutral red dye based assay; conditions: Caco-2 cells
Procedure, shortened: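 CaCo-2 cells grown in RPMI-1640 with 10% FBS and antibiotic-antimycotic at 37°C, 5% CO2. Exposed once confluent for 72 h to compound diluted in medium, organic solvent ≤1%. Medium then removed and cells washed with PBS.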

[3] = system: Plasmodium berghei; assay: Antiplasmodial activity against luciferase expressing Plasmodium berghei sporozoites infected in human HuH7 cells at 2 uM preincubated for 1 hr followed by parasite infection measured after 48 hrs by bioluminescence analysis relative to control; assay type: functional
Procedure, shortened: (§1)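 Huh-7 hepatoma cells (1.0 × 10^4/well) seeded the day before. Compound-containing medium added about 1 h before infection with fresh firefly luciferase-expressing P. berghei sporozoites from Anopheles stephensi salivary glands, then spun 1700 g for 5 min. DMSO vehicle in controls. Parasite load read by bioluminescence 48 h post-infection. Initial screen at fixed concentrations; EC50 from nonlinear regression of normalized dose-response data.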

[4] = system: Plasmodium berghei; assay: Antiplasmodial activity against luciferase expressing Plasmodium berghei sporozoites infected in human HuH7 cells at 10 uM preincubated for 1 hr followed by parasite infection measured after 48 hrs by bioluminescence analysis relative to control; assay type: functional; procedure, shortened: as §1
[5] = system: Plasmodium falciparum; assay: Antiplasmodial activity against chloroquine resistant Plasmodium falciparum W2 erythrocytic ring stage after 48 hrs using hypoxanthine by flow cytometric analysis; assay type: functional, organism-based; conditions: W2, 48 h
Procedure, shortened: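 Ring-stage W2 P. falciparum synchronized with 5% sorbitol, about 1% parasitemia in human erythrocytes. Cells fixed in 2% formaldehyde, stained with 1 nM YOYO-1, infected cells counted by flow cytometry. IC50 taken against untreated controls; two experiments, four replicates each.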

[6] = Half life in rat liver microsomes at […] in presence of NADPH by HPLC analysis; assay type: ADME, microsome
[7] = Intrinsic clearance in rat liver microsomes assessed per mg protein at […] in presence of NADPH by HPLC analysis; assay type: ADME, microsome; conditions: read-out: CLH
[8] = system: Plasmodium berghei; assay: Antiplasmodial activity against luciferase expressing Plasmodium berghei infected in human HuH7 cells preincubated for 1 hr followed by parasite infection measured after 48 hrs by bioluminescence analysis; assay type: functional, organism-based; conditions: Huh-7; procedure, shortened: as §1
[9] = Selectivity index, ratio of CC50 for human Caco2 cells to IC50 for chloroquine resistant Plasmodium falciparum W2 erythrocytic ring stage; assay type: toxicity; conditions: Caco-2 cells, read-out: Ratio CC50/IC50

| SMILES | Activity [1] | CC50 at 72 h [2] [µM] | Activity [3] | Activity [4] | EC50 [5] [µM] | half-life [6] [min] | microsomal CLint [7] [µL/min/mg] | EC50 [8] [µM] | selectivity ratio [9] |
| --- | --- | --- | --- | --- | --- | --- | --- | --- | --- |
| COc1cc(NC(C)CCCNCC2CCC3(CC2)OOC2(OO3)C3CC4CC(C3)CC2C4)c2ncccc2c1-c1ccc(Cl)cc1 (stereo not drawn) | Toxic | 13.2 | Active | Active | – | – | – | – | – |
| COc1cc(NC(C)CCCNCC2CCC3(CC2)OOC2(OO3)C3CC4CC(C3)CC2C4)c2ncccc2c1-c1ccccc1 (stereo not drawn) | Toxic | – | Active | Active | 0.092 | – | – | – | – |
| COc1cc(NC(C)CCCNCC2CCC3(CC2)OOC2(OO3)C3CC4CC(C3)CC2C4)c2ncccc2c1-c1ccc(F)cc1 (stereo not drawn) | Toxic | – | Active | Active | 0.099 | – | – | – | – |
| COc1cc(NC(=O)C2CCC3(CC2)OOC2(OO3)C3CC4CC(C3)CC2C4)c2ncccc2c1-c1ccc(Cl)cc1 (stereo not drawn) | – | – | – | 37% | 4.19 | 125 | 11.1 | – | – |
| COc1cc(NC(=O)C2CCC3(CC2)OOC2(OO3)C3CC4CC(C3)CC2C4)c2ncccc2c1-c1ccc(F)cc1 (stereo not drawn) | – | – | – | – | 0.916 | 60 | 23.1 | – | – |
| COc1cc(NC(C)CCCNC(=O)C2CCC3(CC2)OOC2(OO3)C3CC4CC(C3)CC2C4)c2ncccc2c1Br (stereo not drawn) | Toxic | – | >50% | Active | 0.016 | 14 | 99 | – | – |
| COc1cc(NCCCCNC(=O)C2CCC3(CC2)OOC2(OO3)C3CC4CC(C3)CC2C4)c2ncccc2c1-c1ccc(F)cc1 (stereo not drawn) | Non-Toxic | 10.2 | >50% | Active | 0.015 | 15 | 92.4 | 1.11 | – |
| COc1cc(NC(C)CCCN)c2ncccc2c1-c1ccc(C)cc1 (stereo not drawn) | – | – | – | – | 2.35 | – | – | 5.43 | – |
| COc1cc(NC(C)CCCNC(=O)C2CCC3(CC2)OOC2(OO3)C3CC4CC(C3)CC2C4)c2ncccc2c1-c1ccc(F)cc1 (stereo not drawn) | Non-Toxic | > 50 | >50% | Active | 0.057 | 40 | 34.6 | 2.38 | > 1000 |
| COc1cc(NC(C)CCCNC(=O)C2CCC3(CC2)OOC2(OO3)C3CC4CC(C3)CC2C4)c2ncccc2c1-c1ccccc1 (stereo not drawn) | Non-Toxic | > 50 | >50% | Active | 0.204 | 42 | 33 | 1.69 | – |
| COc1cc(NC(=O)C2CCC3(CC2)OOC2(OO3)C3CC4CC(C3)CC2C4)c2ncccc2c1-c1ccccc1 (stereo not drawn) | – | – | – | 52% | 0.287 | 42 | 33 | – | – |
| COc1cc(NC(C)CCCNC(=O)C2CCC3(CC2)OOC2(OO3)C3CC4CC(C3)CC2C4)c2ncccc2c1-c1ccsc1 (stereo not drawn) | Non-Toxic | > 50 | >50% | Active | 0.045 | 37 | 37.4 | 2.11 | > 600 |
| COc1cc(NC(C)CCCNC(=O)C2CCC3(CC2)OOC2(OO3)C3CC4CC(C3)CC2C4)c2ncccc2c1-c1ccoc1 (stereo not drawn) | Non-Toxic | > 50 | >50% | Active | 0.076 | – | – | 2.35 | > 600 |
| COc1cc(NC(=O)C2CCC3(CC2)OOC2(OO3)C3CC4CC(C3)CC2C4)c2ncccc2c1-c1ccc(Br)cc1 (stereo not drawn) | – | – | – | 35% | 5.67 | 124 | 11.2 | – | – |
| COc1cc(NC(C)CCCNC(=O)C2CCC3(CC2)OOC2(OO3)C3CC4CC(C3)CC2C4)c2ncccc2c1-c1ccc(C(F)(F)F)cc1 (stereo not drawn) | Non-Toxic | > 50 | >50% | Active | 0.06 | 100 | 13.9 | 4.12 | > 1000 |
| COc1cc(NC(C)CCCNCC2CCC3(CC2)OOC2(OO3)C3CC4CC(C3)CC2C4)c2ncccc2c1-c1ccsc1 (stereo not drawn) | Toxic | – | Active | Active | 0.081 | – | – | – | – |
| COc1cc(NCCCNC(=O)C2CCC3(CC2)OOC2(OO3)C3CC4CC(C3)CC2C4)c2ncccc2c1-c1ccc(F)cc1 (stereo not drawn) | Non-Toxic | – | >50% | Active | 0.015 | 35 | 39.6 | 2.61 | – |
| C[C@@H]1CC[C@H]2[C@@H](C)C(=O)O[C@@H]3O[C@@]4(C)CC[C@@H]1[C@]32OO4 [ARTEMISININ] | – | – | – | – | 0.01 | – | – | – | – |
| CCOC(=O)C1CCC2(CC1)OOC1(OO2)C2CC3CC(C2)CC1C3 (stereo not drawn) | – | – | – | – | – | – | – | 17.3 | – |
| COc1cc(NC(C)CCCNCC2CCC3(CC2)OOC2(OO3)C3CC4CC(C3)CC2C4)c2ncccc2c1-c1ccoc1 (stereo not drawn) | Toxic | – | Active | Active | 0.12 | – | – | – | – |
| COc1cc(NC(C)CCCNC(=O)C2CCC3(CC2)OOC2(OO3)C3CC4CC(C3)CC2C4)c2ncccc2c1-c1ccc(C)cc1 (stereo not drawn) | Non-Toxic | > 50 | >50% | Active | 0.141 | 87 | 15.9 | 1.65 | – |
| COc1cc(NC(C)CCCNC(=O)C2CCC3(CC2)OOC2(OO3)C3CC4CC(C3)CC2C4)c2ncccc2c1-c1ccc(Cl)cc1 (stereo not drawn) | Non-Toxic | > 50 | >50% | Active | 0.075 | 129 | 10.7 | 2.81 | > 1000 |
| COc1cc(NC(C)CCCNCC2CCC3(CC2)OOC2(OO3)C3CC4CC(C3)CC2C4)c2ncccc2c1-c1ccc(C(F)(F)F)cc1 (stereo not drawn) | Toxic | 10.3 | Active | 62% | 0.019 | – | – | – | – |
| COc1cc(NC(C)CCCNC(=O)C2CCC3(CC2)OOC2(OO3)C3CC4CC(C3)CC2C4)c2ncccc2c1-c1ccc(Br)cc1 (stereo not drawn) | Non-Toxic | > 50 | >50% | Active | 0.061 | – | – | 4.44 | > 1000 |
| COc1cc(NC(C)CCCNCC2CCC3(CC2)OOC2(OO3)C3CC4CC(C3)CC2C4)c2ncccc2c1-c1ccc(C)cc1 (stereo not drawn) | Toxic | 11.7 | Active | Active | 0.176 | – | – | – | – |
| COc1cc(NCCCCCNC(=O)C2CCC3(CC2)OOC2(OO3)C3CC4CC(C3)CC2C4)c2ncccc2c1-c1ccc(F)cc1 (stereo not drawn) | Non-Toxic | – | >50% | Active | 0.017 | 25 | 55.4 | 1.64 | – |

Source: ChEMBL document CHEMBL4196053, “Endoperoxide-8-aminoquinoline hybrids as dual-stage antimalarial agents with enhanced metabolic stability” (Eur J Med Chem, 2018)
